Eleven compounds from ChEMBL document CHEMBL1148673, “Peptidomimetic C5a receptor antagonists with hydrophobic substitutions at the C-terminus: increased receptor specificity and in vivo activity” (Bioorg Med Chem Lett, 2006) can be followed below.

Residues, ends and D or L forms follow the SMILES beside them.

In the experiment the target is T1, C5a anaphylatoxin chemotactic receptor 1 (Homo sapiens, UniProt P21730).
T1 sequence (P21730 whole entry): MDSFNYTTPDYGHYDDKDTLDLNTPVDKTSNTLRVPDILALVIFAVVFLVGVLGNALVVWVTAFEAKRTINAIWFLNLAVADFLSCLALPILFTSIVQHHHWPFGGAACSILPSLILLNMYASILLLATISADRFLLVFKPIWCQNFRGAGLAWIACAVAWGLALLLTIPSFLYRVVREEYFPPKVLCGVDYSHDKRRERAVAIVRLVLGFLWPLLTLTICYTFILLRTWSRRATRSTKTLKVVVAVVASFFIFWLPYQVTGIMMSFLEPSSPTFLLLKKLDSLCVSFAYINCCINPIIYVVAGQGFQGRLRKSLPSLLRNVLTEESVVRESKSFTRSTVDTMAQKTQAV
As to the kind of experiment: Antagonist activity at human C5aR in CD88 transfected RBL cells assessed as inhibition of C5a-induced glucosaminidase release. In kind it is functional, cell-based. The procedure, abridged:
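Functional antagonism read as inhibition of glucosaminidase release stimulated by C5a from RBL cells transfected with CD88 (RBL+); IC50 in µM.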

As to `CC(=O)N[C@@H](Cc1ccccc1)C(=O)N[C@H]1CCCNC(=O)[C@H](CCCNC(=N)N)NC(=O)[C@H](Cc2c[nH]c3ccccc23)NC(=O)[C@@H](CC2CCCCC2)NC(=O)[C@H](C)NC1=O`, the IC50 (usually the concentration needed to halve the response being measured) was found to be 25 nM. The result for `CC[C@H](C)[C@@H]1NC(=O)[C@H](Cc2c[nH]c3ccccc23)NC(=O)[C@@H](CC2CCCCC2)NC(=O)[C@@H]2CCCN2C(=O)[C@@H](NC(=O)[C@H](Cc2ccccc2)NC(C)=O)CCCNC1=O` reads 50 nM; that for `CCCC[C@H](NC(=O)[C@H](Cc1c[nH]c2ccccc12)NC(=O)[C@@H](CC1CCCCC1)NC(=O)[C@@H]1CCCN1C(=O)[C@H](CCCN)NC(=O)[C@H](Cc1ccccc1)NC(C)=O)C(N)=O`, 463 nM. In the case of `CC(=O)N[C@@H](Cc1ccccc1)C(=O)N[C@H]1CCCNC(=O)[C@H](Cc2cccs2)NC(=O)[C@H](Cc2c[nH]c3ccccc23)NC(=O)[C@@H](CC2CCCCC2)NC(=O)[C@@H]2CCCN2C1=O` (HELM PEPTIDE1{[ac].F.[Orn].P.[O=C([C@@H](CC1CCCCC1)N[*:1])[*:2]].W.[O=C([C@H](Cc1cccs1)N[*:1])[*:2]]}$PEPTIDE1,PEPTIDE1,3:R3-7:R2$$$V2.0), the IC50 is 22 nM. The result for `CCC[C@@H]1NC(=O)[C@H](Cc2c[nH]c3ccccc23)NC(=O)[C@@H](CC2CCCCC2)NC(=O)[C@@H]2CCCN2C(=O)[C@@H](NC(=O)[C@H](Cc2ccccc2)NC(C)=O)CCCNC1=O` (HELM PEPTIDE1{[ac].F.[Orn].P.[O=C([C@@H](CC1CCCCC1)N[*:1])[*:2]].W.[Nva]}$PEPTIDE1,PEPTIDE1,3:R3-7:R2$$$V2.0) reads 18 nM; that for `CCCC[C@@H]1NC(=O)[C@H](Cc2c[nH]c3ccccc23)NC(=O)[C@@H](CC2CCCCC2)NC(=O)[C@@H]2CCCN2C(=O)[C@@H](NC(=O)[C@H](Cc2ccccc2)NC(C)=O)CCCNC1=O` (HELM PEPTIDE1{[ac].F.[Orn].P.[O=C([C@@H](CC1CCCCC1)N[*:1])[*:2]].W.[Nle]}$PEPTIDE1,PEPTIDE1,3:R3-7:R2$$$V2.0), 25 nM. Then `CC(=O)N[C@@H](Cc1ccccc1)C(=O)N[C@H]1CCCNC(=O)[C@H](CCCN=C(N)N)NC(=O)[C@H](C)NC(=O)[C@@H](CC2CCCCC2)NC(=O)[C@@H]2CCCN2C1=O` (HELM PEPTIDE1{[ac].F.[Orn].P.[O=C([C@@H](CC1CCCCC1)N[*:1])[*:2]].A.R}$PEPTIDE1,PEPTIDE1,3:R3-7:R2$$$V2.0), with 100000 nM.

As for `CC(=O)N[C@@H](Cc1ccccc1)C(=O)N[C@H]1CCCNC(=O)[C@H](C2CCCCC2)NC(=O)[C@H](Cc2c[nH]c3ccccc23)NC(=O)[C@@H](CC2CCCCC2)NC(=O)[C@@H]2CCCN2C1=O` (HELM PEPTIDE1{[ac].F.[Orn].P.[O=C([C@@H](CC1CCCCC1)N[*:1])[*:2]].W.[O=C([C@@H](N[*:1])C1CCCCC1)[*:2]]}$PEPTIDE1,PEPTIDE1,3:R3-7:R2$$$V2.0), the IC50 turned out to be 38 nM. The result for `CC(=O)N[C@@H](Cc1ccccc1)C(=O)N[C@H]1CCCNC(=O)[C@H](C)NC(=O)[C@H](Cc2c[nH]c3ccccc23)NC(=O)[C@@H](CC2CCCCC2)NC(=O)[C@@H]2CCCN2C1=O` (HELM PEPTIDE1{[ac].F.[Orn].P.[O=C([C@@H](CC1CCCCC1)N[*:1])[*:2]].W.A}$PEPTIDE1,PEPTIDE1,3:R3-7:R2$$$V2.0) reads 6900 nM; that for `CC(=O)N[C@@H](Cc1ccccc1)C(=O)N[C@H]1CCCNC(=O)[C@H](Cc2ccccc2)NC(=O)[C@H](Cc2c[nH]c3ccccc23)NC(=O)[C@@H](CC2CCCCC2)NC(=O)[C@@H]2CCCN2C1=O` (HELM PEPTIDE1{[ac].F.[Orn].P.[O=C([C@@H](CC1CCCCC1)N[*:1])[*:2]].W.F}$PEPTIDE1,PEPTIDE1,3:R3-7:R2$$$V2.0), 26 nM; that for `CC(=O)N[C@@H](C)C(=O)N[C@H]1CCCNC(=O)[C@H](CCCN=C(N)N)NC(=O)[C@H](Cc2c[nH]c3ccccc23)NC(=O)[C@@H](CC2CCCCC2)NC(=O)[C@@H]2CCCN2C1=O` (HELM PEPTIDE1{[ac].A.[Orn].P.[O=C([C@@H](CC1CCCCC1)N[*:1])[*:2]].W.R}$PEPTIDE1,PEPTIDE1,3:R3-7:R2$$$V2.0), 23000 nM.
